Results on 1 molecule are retold here after PubChem BioAssay AID463150 (The Scripps Research Institute Molecular Screening Center, 2010).

Activity calls are given as the source filed them.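 How the source made its calls: active means LXR activation with EC50, the half-maximal effective concentration, of 10 µM or lower; inactive means the rest.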

The assay deals with Oxysterols receptor LXR-beta (Homo sapiens) (UniProt P55055). Put plainly: LXR activator potency, GAL4 reporter, dose response, selectivity assay for RORA inverse agonist project, cell-based, luminescence, powder sample (AID 463150). The conditions noted are these: HEK293T GAL4-LXR LBD luciferase reporter, 18-24 h. A digest of the protocol: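 Material: HEK293T with GAL4-LXR LBD fusion and UAS luciferase reporter / Doses: 10-point series from nominal 10 µM / Schedule: 20 h compound exposure after 24 h transfection / Measured by: luciferase reporter luminescence / Read-out: EC50 from four-parameter sigmoidal fit with adjustable baseline of percent activation / Benchmarks: DMSO-treated cells as normalization reference for luminescence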
For orientation: A reporter such as luciferase makes a cellular process visible.

Oxysterols receptor LXR-beta (Homo sapiens), sequence (P55055 whole entry, looked up, the tested form may be a part): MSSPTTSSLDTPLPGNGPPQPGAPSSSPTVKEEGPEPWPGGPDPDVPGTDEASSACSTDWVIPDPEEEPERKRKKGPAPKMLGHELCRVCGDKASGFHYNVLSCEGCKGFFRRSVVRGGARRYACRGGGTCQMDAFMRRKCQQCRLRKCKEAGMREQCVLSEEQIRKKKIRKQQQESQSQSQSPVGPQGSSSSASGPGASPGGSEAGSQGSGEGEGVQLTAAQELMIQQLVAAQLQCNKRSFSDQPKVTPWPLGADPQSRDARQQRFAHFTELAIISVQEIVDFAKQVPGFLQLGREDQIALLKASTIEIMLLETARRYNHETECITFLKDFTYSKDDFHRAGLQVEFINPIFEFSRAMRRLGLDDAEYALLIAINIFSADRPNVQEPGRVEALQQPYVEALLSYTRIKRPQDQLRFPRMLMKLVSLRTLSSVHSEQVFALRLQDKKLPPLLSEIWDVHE

With `O=S(=O)(Nc1ccc(C(O)(C(F)(F)F)C(F)(F)F)cc1)c1cccs1`, the EC50 (in general, the midpoint of the concentration-response curve) is > 10 µM (inactive).
